Assay [1] addresses T1, Serine/threonine-protein kinase B-raf (Homo sapiens, UniProt P15056, V600E). Nature of the assay: Inhibition of human BRAF V600E mutant expressed in Sf9 cells.
Assay [2] addresses T1, Serine/threonine-protein kinase B-raf. The assay can be described thus: Inhibition of BRAF V600E mutant-mediated ERK phosphorylation in human WM266.4 cells. The format is cell-based.
A short description of assay [3]: Antiproliferative activity against human WM266.4 cells after 6 days by SRB assay. Particulars: WM 266-4, 144 h. Type of assay: functional. In a few lines:
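SRB cell proliferation assay on WM266.4 melanoma cells, which carry mutant BRAF. Growth inhibition is reported as GI50.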
In general terms: Sulforhodamine B stains cellular protein and so reports cell mass.

Usually IC50 stands for the concentration needed to halve the response being measured. As a reminder, the GI50 is the concentration giving 50% growth inhibition. The low end stands for more potent growth inhibition, the high end for less potent growth inhibition.

SMILES strings stand for the structures.

T1 sequence (P15056 2-766 V600E limits assumed): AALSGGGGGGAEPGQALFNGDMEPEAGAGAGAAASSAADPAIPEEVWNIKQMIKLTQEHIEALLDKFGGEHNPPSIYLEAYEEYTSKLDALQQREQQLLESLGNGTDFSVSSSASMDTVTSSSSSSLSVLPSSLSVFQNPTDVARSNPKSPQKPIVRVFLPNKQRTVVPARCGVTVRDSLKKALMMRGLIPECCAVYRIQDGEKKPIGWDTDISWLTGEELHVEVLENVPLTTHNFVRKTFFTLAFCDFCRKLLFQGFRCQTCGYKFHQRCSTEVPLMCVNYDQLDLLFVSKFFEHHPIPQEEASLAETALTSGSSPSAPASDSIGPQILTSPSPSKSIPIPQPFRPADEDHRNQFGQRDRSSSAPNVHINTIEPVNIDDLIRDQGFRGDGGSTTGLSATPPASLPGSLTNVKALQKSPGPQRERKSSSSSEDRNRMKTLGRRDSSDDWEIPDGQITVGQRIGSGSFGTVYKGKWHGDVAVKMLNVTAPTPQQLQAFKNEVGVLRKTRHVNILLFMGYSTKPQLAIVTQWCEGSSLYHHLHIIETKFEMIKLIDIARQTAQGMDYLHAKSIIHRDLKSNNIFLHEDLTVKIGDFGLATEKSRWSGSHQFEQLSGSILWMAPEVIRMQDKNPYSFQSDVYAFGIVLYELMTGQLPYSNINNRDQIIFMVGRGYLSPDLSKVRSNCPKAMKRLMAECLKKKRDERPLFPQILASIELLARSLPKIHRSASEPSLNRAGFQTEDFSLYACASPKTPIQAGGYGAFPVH

As for `O=C(Nc1cccc(Oc2ccnc3[nH]c(=O)[nH]c23)c1)c1ccc(Cl)c(C(F)(F)F)c1`, the IC50 worked out at 0.124 µM in assay [1] and 28 µM in assay [2]. In assay [3], the GI50 worked out at 13.4 µM.
As to `CC(C)(C)c1cc(C(=O)Nc2cccc(Oc3ccnc4[nH]c(=O)[nH]c34)c2)n(Cc2ccccc2)n1`, the IC50 in assay [1] and in assay [2] was greater than 100 µM each time.
As to `O=c1[nH]c2nccc(Oc3cccc(NS(=O)(=O)c4cccc(OC(F)(F)F)c4)c3)c2[nH]1`, the IC50 in assay [1] is 11.3 µM; in assay [2] it was 94 µM. This compound returned a GI50 in assay [3] of 0.83 µM.
On to `O=C(Nc1cc(Oc2ccnc3[nH]c(=O)[nH]c23)ccc1Cl)c1cccc(OC(F)(F)F)c1`, for which the IC50 is 0.24 µM in assay [1] and greater than 100 µM in assay [2]. This compound also gave a GI50 in assay [3] of 35 µM.
For `O=C(Nc1cccc(Oc2ccnc3[nH]c(=O)[nH]c23)c1)c1ccc(F)c(OC(F)(F)F)c1`, in that order: 0.049 µM, 27.7 µM and 7.4 µM.
On to `O=C(Nc1cc(Cl)cc(Oc2ccnc3[nH]c(=O)[nH]c23)c1)c1cccc(OC(F)(F)F)c1`, for which the IC50 in assay [1] is 0.033 µM; in assay [2], 11.3 µM. The same compound yielded a GI50 in assay [3] of 1.9 µM.
Take `O=c1[nH]c2nccc(Oc3cccc(NS(=O)(=O)c4ccccc4)c3)c2[nH]1`: the IC50 came to 1.66 µM in assay [1] and 29.6 µM in assay [2]. The concentration for 50% growth inhibition (GI50) in assay [3] came out at 0.175 µM.
Turning to `CC(C)(C)c1cc(NC(=O)Nc2cccc(Oc3ccnc4[nH]c(=O)[nH]c34)c2)n(-c2ccc(F)cc2)n1`, the IC50 in assay [1] is 0.123 µM; in assay [2], 1.96 µM.
On to `O=C(Nc1cc(Oc2ccnc3[nH]c(=O)[nH]c23)c(Cl)cc1Cl)c1cccc(OC(F)(F)F)c1`, for which the IC50 in assay [1] was 0.77 µM; in assay [2] it was greater than 100 µM. Also, in assay [3], the GI50 came out at 1.2 µM.
The like results for `O=c1[nH]c2nccc(Oc3cccc(NS(=O)(=O)c4cccc(C(F)(F)F)c4)c3)c2[nH]1` were, in that order, 15.4 µM, 57 µM and 0.83 µM.
For `O=C(Nc1cccc(Oc2ccnc3[nH]c(=O)[nH]c23)c1)c1ccnn1-c1ccccc1`, in that order: greater than 100 µM, 92 µM and 15.6 µM.
Regarding `O=c1[nH]c2nccc(Oc3ccc(NS(=O)(=O)c4cccc(C(F)(F)F)c4)cc3)c2[nH]1`, in assay [1], the IC50 was greater than 100 µM.
In the case of `O=C(Nc1cccc(Oc2ccnc3[nH]c(=O)[nH]c23)c1)Nc1ccc(Cl)c(C(F)(F)F)c1`, the results for the IC50 in assay [1] and in assay [2] were 0.015 µM and 10.7 µM, respectively. The same compound gave a GI50 in assay [3] of 4.2 µM.
The like results for `O=C(Nc1cccc(Oc2ccnc3[nH]c(=O)[nH]c23)c1)c1cccc2ccccc12` were, in that order, 0.92 µM, 29 µM and 23 µM.
With `CC(C)c1cc(C(=O)Nc2cccc(Oc3ccnc4[nH]c(=O)[nH]c34)c2)n(-c2ccccc2)n1`, the IC50 in assay [1] is 0.087 µM; in assay [2] it was 13.7 µM. For the same compound, in assay [3], the GI50 turned out to be 5.7 µM.
For `O=C(Cc1cccc(OC(F)(F)F)c1)Nc1cccc(Oc2ccnc3[nH]c(=O)[nH]c23)c1`, in that order: greater than 10 µM, 12.8 µM and 29.4 µM.
The like results for `O=C(CCc1ccccc1)Nc1cccc(Oc2ccnc3[nH]c(=O)[nH]c23)c1` were, in that order, 94 µM, greater than 100 µM and 30.9 µM.
For `O=C(Nc1cccc(OC(F)(F)C(F)F)c1)c1cccc(Oc2ccnc3[nH]c(=O)[nH]c23)c1`, in that order: 0.24 µM, 8 µM and 0.677 µM.
For `O=C(Nc1cc(F)cc(Oc2ccnc3[nH]c(=O)[nH]c23)c1)c1cccc(OC(F)(F)F)c1`, the IC50 in assay [1] came out at 0.033 µM; in assay [2] it was 16 µM. For the same compound, in assay [3], the GI50 stood at 2.4 µM.
For `O=C(Nc1cccc(Oc2ccnc3[nH]c(=O)[nH]c23)c1)c1cccc(-n2cccc2)c1`, in that order: 0.057 µM, 20.4 µM and 1.1 µM.
Consider `O=C(Nc1cccc(Oc2ccnc3[nH]c(=O)[nH]c23)c1)c1ccccc1OC(F)(F)F`, for which the IC50 was 79 µM in assay [1] and 35.8 µM in assay [2]. This compound also had a GI50 in assay [3] of 1.3 µM.
The like results for `O=c1[nH]c2nccc(Oc3cccc(NS(=O)(=O)c4ccc(Cl)c(C(F)(F)F)c4)c3)c2[nH]1` were, in that order, 6.8 µM, 66 µM and 40 µM.
As for `Cc1ccc(NC(=O)c2cccc(OC(F)(F)F)c2)cc1Oc1ccnc2[nH]c(=O)[nH]c12`, the IC50 in assay [1] is greater than 10 µM; in assay [2] it was greater than 100 µM. Moreover, in assay [3], growth was halved (GI50) at 38 µM.
With `O=C(Nc1cccc(Oc2ccnc3[nH]c(=O)[nH]c23)c1)c1cccc(OC(F)(F)F)c1`, the 50% inhibitory concentration (IC50) in assay [1] was 0.014 µM; in assay [2], 7.56 µM. For the same compound, the GI50 in assay [3] worked out at 1 µM.
For `Cc1ccc(Oc2ccnc3[nH]c(=O)[nH]c23)cc1NC(=O)c1cccc(OC(F)(F)F)c1`, the results for the IC50 in assay [1] and in assay [2] were greater than 10 µM and greater than 100 µM, respectively.
On to `O=C(Cc1cccc(C(F)(F)F)c1)Nc1cccc(Oc2ccnc3[nH]c(=O)[nH]c23)c1`, for which the IC50 was greater than 10 µM in assay [1] and 17.8 µM in assay [2]. In assay [3], this compound yielded a GI50 of 25.7 µM.
For `O=C(Nc1cc(Oc2ccnc3[nH]c(=O)[nH]c23)c(F)cc1F)c1cccc(OC(F)(F)F)c1`, in that order: 0.01 µM, 6.9 µM and 4.6 µM.
Take `COc1ccc(NC(=O)c2cccc(OC(F)(F)F)c2)cc1Oc1ccnc2[nH]c(=O)[nH]c12`: the half-maximal inhibitory concentration (IC50) in assay [1] was 0.34 µM; in assay [2], greater than 100 µM.
On to `Cc1ccc(-n2nc(C(F)(F)F)cc2NC(=O)c2cccc(Oc3ccnc4[nH]c(=O)[nH]c34)c2)cc1`, for which the 50% inhibitory concentration (IC50) is 0.5 µM in assay [1] and 14.8 µM in assay [2]. Further, the GI50 in assay [3] worked out at 32 µM.
In the case of `O=C(Nc1cccc(Oc2ccnc3[nH]c(=O)[nH]c23)c1)c1ccc2sccc2c1`, the IC50 in assay [1] was determined as 22 µM; in assay [2] it was 66 µM. The compound further gave a GI50 in assay [3] of 1.5 µM.
For `O=c1[nH]c2nccc(Oc3cccc(NS(=O)(=O)c4cccc5ccccc45)c3)c2[nH]1`, in that order: 25 µM, 21.3 µM and 0.85 µM.
The like results for `O=C(Nc1cccc(Oc2ccnc3[nH]c(=O)[nH]c23)c1)c1ccccc1` were, in that order, 25.2 µM, greater than 100 µM and 1.54 µM.
For the compound `O=C(Nc1cccc(Oc2ccnc3[nH]c(=O)[nH]c23)c1)Nc1cc(C(F)(F)F)ccc1N1CCOCC1`, the IC50 in assay [1] turned out to be 0.74 µM; in assay [2] it was 42 µM. The GI50 in assay [3] was 16.7 µM.
`O=C(Nc1ccc(Oc2ccnc3[nH]c(=O)[nH]c23)cc1)Nc1ccc(Cl)c(C(F)(F)F)c1` came in with a half-inhibitory concentration (IC50) in assay [1] of 0.023 µM.
Take `O=C(Nc1cccc(Oc2ccnc3[nH]c(=O)[nH]c23)c1)c1cccc(Br)c1`: the IC50 in assay [1] came out at 1.56 µM; in assay [2] it was 100 µM. This compound also yielded a concentration for 50% growth inhibition (GI50) in assay [3] of 0.907 µM.
`O=C(Nc1ccc(Oc2ccnc3[nH]c(=O)[nH]c23)cc1)c1cc(F)cc(N2CCOCC2)c1` yielded an IC50 in assay [1] greater than 100 µM.
Turning to `O=C(Nc1cccc(Oc2ccnc3[nH]c(=O)[nH]c23)c1)c1cccc2c1OCCO2`, the IC50 in assay [1] and in assay [2] was greater than 100 µM in each case. Moreover, the GI50 in assay [3] came to 40 µM.
As to `O=C(Nc1cc(C(F)(F)F)ccc1F)c1cccc(Oc2ccnc3[nH]c(=O)[nH]c23)c1`, the IC50 came out at 4.7 µM in assay [1] and 35 µM in assay [2]. In assay [3], this compound returned a GI50 of 31 µM.
With `COc1cc(NC(=O)c2cccc(OC(F)(F)F)c2)cc(Oc2ccnc3[nH]c(=O)[nH]c23)c1`, the figures for the IC50 in assay [1] and in assay [2] were 0.064 µM and 16.6 µM, respectively.
For the compound `CC(C)(C)c1cccc(C(=O)Nc2cccc(Oc3ccnc4[nH]c(=O)[nH]c34)c2)c1`, the IC50 in assay [1] worked out at 0.017 µM; in assay [2], 3.5 µM. In assay [3], this compound displayed a GI50 of 1.83 µM.
The like results for `O=C(Nc1cccc(Oc2ccnc3[nH]c(=O)[nH]c23)c1)c1cccc(OC(F)(F)F)c1F` were, in that order, 0.015 µM, 6.7 µM and 0.57 µM.
For `CC(C)(C)c1cc(C(=O)Nc2cccc(Oc3ccnc4[nH]c(=O)[nH]c34)c2)n(-c2ccccc2)n1`, in that order: 0.274 µM, 13.7 µM and 3.1 µM.
Consider `O=C(Nc1ccc(Cl)c(C(F)(F)F)c1)c1cccc(Oc2ccnc3[nH]c(=O)[nH]c23)c1`, for which the IC50 came to 0.09 µM in assay [1] and 8.2 µM in assay [2]. In assay [3], the GI50 is 7.3 µM.
Regarding `Cc1c(NC(=O)c2cccc(OC(F)(F)F)c2)cccc1Oc1ccnc2[nH]c(=O)[nH]c12`, the IC50 was greater than 10 µM in assay [1] and greater than 100 µM in assay [2].
The like results for `O=C(Cc1ccccc1)Nc1cccc(Oc2ccnc3[nH]c(=O)[nH]c23)c1` were, in that order, 87 µM and greater than 100 µM.
Compound `O=C(Nc1ccc(Oc2ccnc3[nH]c(=O)[nH]c23)cc1)c1ccc(Cl)c(C(F)(F)F)c1` had an IC50 in assay [1] of 15.9 µM.
Regarding `O=C(Nc1cccc(Oc2ccnc3[nH]c(=O)[nH]c23)c1)c1ccc(C(F)(F)F)cc1`, the figures for the IC50 in assay [1] and in assay [2] were 0.73 µM and greater than 100 µM, respectively.
The like results for `CCC(C)(C)c1cccc(C(=O)Nc2cccc(Oc3ccnc4[nH]c(=O)[nH]c34)c2)c1` were, in that order, 0.04 µM and 3.1 µM.
The like results for `Cc1cc(C(=O)Nc2cccc(Oc3ccnc4[nH]c(=O)[nH]c34)c2)n(C)n1` were, in that order, greater than 100 µM and 79 µM.
In turn, `O=c1[nH]c2nccc(Oc3ccc(NS(=O)(=O)c4ccccc4)cc3)c2[nH]1` yielded an IC50 in assay [1] of 0.85 µM.
As to `CN(C)c1cccc(C(=O)Nc2cccc(Oc3ccnc4[nH]c(=O)[nH]c34)c2)c1`, the IC50 is greater than 100 µM in assay [1] and 42 µM in assay [2].
Turning to `O=C(Nc1ccc(Oc2ccnc3[nH]c(=O)[nH]c23)cc1)c1ccc(Br)cc1`, the IC50 in assay [1] is 14 µM. In other words, the double-digit micromolar range.
Regarding `Cc1ccc(-n2nc(C(C)(C)C)cc2NC(=O)c2cccc(Oc3ccnc4[nH]c(=O)[nH]c34)c2)cc1`, the figures for the IC50 in assay [1] and in assay [2] were 0.59 µM and 2.05 µM, respectively.
In assay [1], `O=c1[nH]c2nccc(Oc3ccc(NS(=O)(=O)c4ccc(Cl)c(C(F)(F)F)c4)cc3)c2[nH]1` showed an IC50 greater than 100 µM.

The record behind these values is ChEMBL document CHEMBL1157573, “BRAF inhibitors based on an imidazo[4,5]pyridin-2-one scaffold and a meta substituted middle ring” (J Med Chem, 2010).
